From PubChem BioAssay
Compounds with a hit are over-represented: about 1.3% of the library has one in this group of screens.
PfGluPho inh = PfG6PD (Plasmodium falciparum) enzyme inhibition; PfGluPho enzyme, NADPH resazurin-diaphorase fluorescence; inhibition, % at 20 µM; 350,000 tested, 0.78% active; AID 504690;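 active = inhibition reaching at least a set limit at 20 µM in the primary screen, cut at about 59% in these data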
HKDC1 inhibitor = inhibitors of human hexokinase HKDC1. AID 493160. inhibition, % at 20 µM. 340,000 tested, 0.16% active. recombinant HKDC1, G6PDH/diaphorase resazurin coupled fluorescence;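 active = inhibition above about 35% when tested at 20 µM, limit read from the data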
Target sequence (Q2TB90 whole entry, looked up): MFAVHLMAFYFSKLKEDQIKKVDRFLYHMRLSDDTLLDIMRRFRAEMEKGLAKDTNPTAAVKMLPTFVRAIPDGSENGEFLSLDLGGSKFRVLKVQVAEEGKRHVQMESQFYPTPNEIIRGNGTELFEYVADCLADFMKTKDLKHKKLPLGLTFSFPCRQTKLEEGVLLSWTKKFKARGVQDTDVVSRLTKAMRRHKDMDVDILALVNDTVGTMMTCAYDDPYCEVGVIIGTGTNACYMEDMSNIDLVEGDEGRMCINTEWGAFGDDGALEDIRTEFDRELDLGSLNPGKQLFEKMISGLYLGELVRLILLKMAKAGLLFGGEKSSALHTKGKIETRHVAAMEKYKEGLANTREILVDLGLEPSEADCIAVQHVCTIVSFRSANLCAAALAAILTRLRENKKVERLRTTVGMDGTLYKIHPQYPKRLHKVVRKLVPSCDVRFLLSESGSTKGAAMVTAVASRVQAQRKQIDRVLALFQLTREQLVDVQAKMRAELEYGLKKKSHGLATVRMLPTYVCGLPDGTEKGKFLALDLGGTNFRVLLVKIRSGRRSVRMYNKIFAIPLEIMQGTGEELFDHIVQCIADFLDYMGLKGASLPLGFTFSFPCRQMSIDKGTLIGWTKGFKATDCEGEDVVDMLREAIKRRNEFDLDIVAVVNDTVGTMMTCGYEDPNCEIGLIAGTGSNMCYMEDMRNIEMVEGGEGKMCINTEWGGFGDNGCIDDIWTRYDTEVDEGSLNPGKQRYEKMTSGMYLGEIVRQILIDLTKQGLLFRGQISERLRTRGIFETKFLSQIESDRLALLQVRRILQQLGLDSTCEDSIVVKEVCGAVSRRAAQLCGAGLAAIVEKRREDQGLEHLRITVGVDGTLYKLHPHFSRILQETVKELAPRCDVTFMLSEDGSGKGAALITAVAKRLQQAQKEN
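test system = in-house recombinant HK5 (HKDC1) enzyme | amount = HKDC1 at 5 µg/mL | control set = DMSO-enzyme wells negative, buffer-substituted wells positive | compound = one dose of 20 µM, 1% DMSO | schedule = reaction time 90 min, room temperature, protected from light | technique = resorufin fluorescence at 613 nm | reagent = glucose with 1 mM ATP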
Diaph inh CS = inhibits diaphorase or chemically oxidizes, flagging diaphorase assay artifacts | diaphorase resazurin-to-resorufin fluorescence, NADH, 16 min; bacterial (C. kluyveri) enzyme, not human | inhibition, % at 20 µM | 190,000 tested, 0.69% active;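 active = primary screen inhibition at 20 µM above a set limit, cut at about 50% in these data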
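Assay system – diaphorase enzyme from Clostridium kluyveri · Amount – diaphorase 0.14 U/mL (working solution) · Times – reaction incubation of 16 min at room temperature · Controls – No-NADH positive control and DMSO neutral control · Signal – resorufin fluorescence 544/590 nm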
Tb hexokinase = T. brucei hexokinase 1 inhibition; recombinant TbHK1, G6PDH-coupled NADH A340; inhibition, % at 10 µM; 220,000 tested, 0.11% active;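 active = inhibition of 50% or more in the single-dose primary screen; inactive = inhibition below 50%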
Diaphorase act = counter-screen for diaphorase-based assays: diaphorase activators and chemical reducers; Diaphorase/resazurin coupled assay, resorufin fluorescence, 16 min; stronger effect = higher value; 1 = vehicle wells, 0 = NADH-free wells; activation factor at 20 µM; 190,000 tested, 0.005% active; AID 1229;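 active = diaphorase activity raised at least twofold by the compound at 20 µM; inactive = activation factor below 2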
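Measured by – red resorufin fluorescence at 544/590 nm excitation/emission · Test system – Clostridium kluyveri diaphorase, purified enzyme · Incubation – reaction time 16 min, room temperature · Buffer or medium – 50 mM HEPES pH 7.4 with 4.542 mM MgCl2, 0.005% Tween 20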
G6PDH CS = L. mesenteroides G6PDH inhibition counter-screen | Purified L. mesenteroides G6PDH, diaphorase/resazurin coupled fluorescence, 45 min | inhibition, % at 5 µM | 200,000 tested, 0.12% active; in the data active = inhibition above about 50%
A number is an active result; – = inactive; · = no result given.

SMILES | PfGluPho inh | HKDC1 inhibitor | Diaph inh CS | Tb hexokinase | Diaphorase act | G6PDH CS
CCSc1ncnc2c1sc1nc(-c3ccco3)c3c(c12)CC(C)(C)OC3 | · | · | – | – | – | –
C[C@@H]1CN([C@H](C)CO)C(=O)CCCn2nncc2CO[C@H]1CN(C)S(=O)(=O)c1ccc(Oc2ccccc2)nc1 | – | · | · | · | · | ·
COC(=O)c1cc2n(n1)CCN(Cc1ccc(C)cc1)C2=O | – | – | – | – | – | –
CCCc1cc(=O)[nH]c(SCC(=O)Nc2ccc(Cl)c(S(=O)(=O)N3CCOCC3)c2)n1 | – | – | · | · | · | ·
Cc1ccc(N=Nc2c(N)[nH]n3c(=O)cc(-c4ccccc4)nc23)cc1 | – | – | 61.6 | – | – | –
O=C(OCC(=O)N1CCN(c2ccccc2)CC1)c1cc(F)c(F)cc1Cl | – | · | · | · | · | ·
O=C(CSc1ccc2nnc(-c3ccc(F)cc3)n2n1)N1CCCc2ccccc21 | – | – | 58.9 | – | – | –
COc1ccc2o/c(=N/NC(=O)c3cccs3)c(C(N)=O)cc2c1 | – | – | – | – | – | –
Cc1ccc(C)c(NC(=O)CCN2CCN(CCO)CC2)c1 | – | – | · | · | · | ·
COc1ccc2c(c1)-c1nc(/N=C/c3c(O)ccc4ccccc34)sc1CC2 | – | – | – | – | – | –
C=CC(=O)Nc1cccc(N(C)c2ccnc(Nc3ccc(N4CCN(C)CC4)cc3)n2)c1 | 66.3 | – | · | · | · | ·
Cc1nn(CC(=O)NCCCN2CCCC2)c(=O)c2nn(-c3ccccc3)c(C)c12 | – | – | · | · | · | ·
COC(=O)c1cc([N+](=O)[O-])c(-n2cncn2)c([N+](=O)[O-])c1 | – | – | · | – | · | –
CC1CC(C)CN(S(=O)(=O)N2CCCC(C(=O)NC(C)c3ccccc3)C2)C1 (stereo not given) | – | – | · | · | · | ·
N=C1/C(=C\c2ccc(-c3cc(Cl)cc(Cl)c3)o2)C(=O)N=C2SC=C(c3ccccc3)N12 | – | – | – | – | – | –
O=C(NCc1ccc(Cl)s1)C1CCC(=O)N(CCc2ccccn2)C1 (stereo not given) | – | – | · | · | · | ·
COc1ccc(N2CSC3=C(C#N)C(c4cc(OC)ccc4OC)CC(=O)N3C2)c(OC)c1 (stereo not given) | 113 | – | 57 | – | – | 50
CCN(C(=O)c1coc(=O)c(Br)c1)c1ccc2c(c1)OCO2 | – | – | 66.3 | – | – | –
C#CCOCCOCCOCCNc1nc(N2CCN(C(=O)[C@H](CCC(=O)O)n3cc(C(N)Cc4ccc(O)cc4)nn3)CC2)nc(N2CCN(C(=O)[C@H](CCC(=O)O)n3cc(C(N)CC(C)C)nn3)CC2)n1 (stereo not given in full) | – | – | 57 | – | – | –
CCOC(=O)C1=C(O)c2ccccc2C(=O)/C1=C\c1ccc(C)cc1 | 95.7 | 67.2 | – | – | – | 50.9
Cc1c(N=Nc2c(-c3ccc([N+](=O)[O-])cc3)[nH]n(C(N)=S)c2=O)cccc1[N+](=O)[O-] | – | – | 53.5 | – | – | –
COCc1cc(C)c(C#N)c(=S)[nH]1 | 69.7 | – | – | – | – | –
COc1cccc(-c2nc(SCC(=O)Nc3nc(-c4ccccc4)c(C)s3)[nH]c(=O)c2C#N)c1 | – | – | 81.3 | – | – | –
COC(=O)c1c(NC(=O)c2cccc([N+](=O)[O-])c2)sc(C(N)=O)c1C | – | – | 72.1 | – | – | –
O=C(Nc1ccc(F)cc1)C1CC(=O)N(Cc2ccco2)C1 (stereo not given) | – | – | · | · | · | ·
SMILES | PfGluPho inh | HKDC1 inhibitor | Diaph inh CS | Tb hexokinase | Diaphorase act | G6PDH CS
O=C(COc1ccccc1)Nc1c2c(nn1-c1ccccc1)CS(=O)C2 (stereo not given) | – | – | · | · | · | ·
O=C1CN(C(=O)CSc2nc3c(cnn3-c3ccccc3)c(=O)[nH]2)c2ccccc2N1 | – | – | · | · | · | ·
CCCc1cc(=O)c2c(O)ccc(OC)c2o1 | – | – | · | – | · | ·
C/C(=N\Nc1nc2ccccc2[nH]1)c1ccc(C)o1 | – | – | – | – | – | –
C/C(=N\Nc1cc(Cl)nc(C)n1)c1ccc(C)cc1 | – | – | · | – | · | ·
O=C(CSc1nc2c(cnn2-c2ccc(F)cc2)c(=O)[nH]1)N1CCCc2ccccc21 | – | – | 63.2 | – | – | –
Cc1cc(C#N)c(C)c(SCc2[nH]nc3c2C(c2ccccc2)C(C#N)=C(N)O3)n1 (stereo not given) | – | – | 54 | – | – | –
CCn1c(=O)n(CC)c2cc(N)ccc21 | – | – | 74.8 | – | – | –
COc1cc(C(=O)Nc2scc(-c3ccc(Br)cc3)c2C(=O)O)cc(OC)c1OC | 59.4 | – | · | · | · | ·
O=C(CSc1ccc2nnc(-c3ccc(Cl)cc3)n2n1)N1CCCc2ccccc21 | – | – | – | – | – | –
Fc1ccc(NC(=S)Nc2ccc3nccnc3c2)cc1 | – | – | 64.4 | – | – | –
Cc1nc2ccccc2c(=O)n1NC(=O)c1ccccc1Br | – | – | · | · | · | ·
CC(=O)Nc1ccccc1-c1ccccc1[N+](=O)[O-] | – | – | · | · | · | ·
CC(NC(=O)[C@H](C)NC(=O)[C@@H]1CSC2c3ccccc3C(=O)N21)c1ccccc1 (stereo not given in full) | – | – | · | · | · | ·
Cc1ccc2[nH]c(=O)c3cc(C(=O)N4CCN(C(=O)c5ccco5)CC4)sc3c2c1 | – | – | 59.5 | – | – | –
CN1c2ccccc2N(C)C1(C)c1cccc2ccccc12 | – | – | 58.8 | – | – | –
Cc1ccc(NC(=O)C(C)OC(=O)CCNS(=O)(=O)c2ccc(C)cc2)cc1 (stereo not given) | – | – | – | – | – | –
COc1cc(C)ccc1N(CCCN1C(=O)c2cccc3cccc(c23)C1=O)C(=O)c1cccs1 | – | – | 72.0 | – | – | –
CN1C(=O)CC(Nc2cccc3cccc(N)c23)C1=O (stereo not given) | 63.8 | – | 66.8 | – | – | –
Cc1ccc(S(=O)(=O)N2CCOCC2)cc1NC(=O)Nc1ccc([N+](=O)[O-])cc1 | – | – | · | · | · | ·
COc1cc(/C=C2/SC(=S)NC2=O)ccc1OS(=O)(=O)c1ccc(C)cc1 | – | – | 50 | – | – | –
CC1=NNC(=O)C1CC(=O)N/N=C/C=C/c1ccccc1 (stereo not given) | – | – | · | – | · | ·
CC(=O)N1c2ccc3ccccc3c2C2C=CCC2C1c1ccc(Br)cc1 (stereo not given) | · | · | – | – | – | –
CC(C)(C)NC(=O)NC(=O)COC(=O)CNS(=O)(=O)c1ccc(Br)cc1Cl | – | – | – | – | – | –
COc1cc(/C=N/NC(=S)Nc2cccc(Cl)c2C)ccc1OCC(=O)N1CC(C)OC(C)C1 (stereo not given) | – | – | 54.4 | – | – | –
COc1ccc(OC)c(CN2CCC(N3CCC(C(=O)NC4CC4)CC3)CC2)c1 | – | – | · | · | · | ·
O=[N+]([O-])c1cc2oc3c(c2c(C=NCc2ccncc2)c1O)CCCC3 | – | – | 56.0 | – | – | –
O/C(=C\c1nc2ccccc2nc1/C=C(\O)c1ccccc1)c1ccccc1 | – | – | – | – | – | 50.8
CC1=C(C)C(=O)N(c2ccccn2)C1=O | – | – | – | – | – | –
Cc1ccc(-c2nc3cnccn3c2Nc2ccccc2)o1 | – | – | – | – | – | –
